{"data": "Measured values from different studies", "effect on": "microbial growth", "note": "Lines come from different studies, so protocols differ."}
{"SMILES": "C=C(NC(=O)C(=C)NC(=O)c1csc(C2=N[C@@H]3c4csc(n4)[C@H]4NC(=O)c5csc(n5)[C@H]([C@](C)(O)[C@@H](C)O)NC(=O)[C@H]5CSC(=N5)/C(=C/C)NC(=O)[C@H]([C@@H](C)O)NC(=O)c5csc(n5)[C@]3(CC2)NC(=O)[C@H](C)NC(=O)C(=C)NC(=O)[C@H](C)NC(=O)[C@H]([C@@H](C)CC)N[C@@H]2C=Cc3c([C@H](C)O)cc(nc3[C@H]2O)C(=O)O[C@@H]4C)n1)C(N)=O", "organism": "Enterococcus faecium", "MIC [µg/mL]": 0.12}
{"SMILES": "CN[C@H](CC(C)C)C(=O)N[C@H]1C(=O)N[C@@H](CC(N)=O)C(=O)N[C@H]2C(=O)N[C@H]3C(=O)N[C@H](C(=O)N[C@H](C(=O)O)c4cc(O)cc(O)c4-c4cc3ccc4O)[C@H](O)c3ccc(c(Cl)c3)Oc3cc2cc(c3O[C@@H]2O[C@H](CO)[C@@H](O)[C@H](O)[C@H]2O[C@H]2C[C@](C)(N)[C@H](O)[C@H](C)O2)Oc2ccc(cc2Cl)[C@H]1O", "organism": "Enterococcus faecium", "system": "ATCCBAA2317 VRE", "setting": "drug-resistant strain", "MIC [µg/mL]": 250}
{"SMILES": "CCCCCC/C=C\\CCCCCCCCCc1cc(O)cc(O)c1", "organism": "Enterococcus faecium", "test": "broth dilution", "setting": "drug-resistant strain", "MIC [µg/mL]": 64}
{"SMILES": "COC(=O)c1cc(-c2cccc(NC(=O)Nc3ccc(Cl)c(Cl)c3)c2)on1", "organism": "Mycobacteroides chelonae", "test": "broth dilution", "system": "ATCC35752", "setting": "48 h", "MIC [µg/mL]": "> 64"}
{"SMILES": "O=c1c2cc(Br)ccc2nc(/C=C/c2ccc([N+](=O)[O-])cc2)n1-c1cccc(O)c1", "organism": "Enterococcus faecium", "test": "broth dilution", "system": "NCTC7171", "MIC [µg/mL]": "> 128"}
{"SMILES": "COC(=O)c1cc(-c2ccc(OC)c(NC(=O)Nc3ccc(Cl)c(Cl)c3)c2)on1", "organism": "Mycobacteroides chelonae", "test": "broth dilution", "system": "ATCC35752", "setting": "48 h", "MIC [µg/mL]": "> 64"}
{"SMILES": "O=c1c2ccccc2nc(CCc2ccccc2)n1-c1cccc(O)c1", "organism": "Enterococcus faecium", "test": "broth dilution", "system": "NCTC7171", "MIC [µg/mL]": "> 128"}
{"SMILES": "OC(Cn1cncn1)(Cn1cncn1)c1ccc(F)cc1F", "organism": "Candida albicans", "system": "28A", "MIC [µg/mL]": "> 128"}
{"SMILES": "CCCCCCCCCC(=O)N[C@@H](Cc1c[nH]c2ccccc12)C(=O)N[C@H](CC(N)=O)C(=O)N[C@@H](CC(=O)O)C(=O)N[C@@H]1C(=O)NCC(=O)N[C@@H](CCCN)C(=O)N[C@@H](CC(=O)O)C(=O)N[C@H](C)C(=O)N[C@@H](CC(=O)O)C(=O)NCC(=O)N[C@H](CO)C(=O)N[C@@H]([C@H](C)CC(=O)O)C(=O)N[C@@H](CC(=O)c2ccccc2N)C(=O)O[C@@H]1C", "organism": "Enterococcus faecium", "test": "broth dilution", "setting": "drug-resistant strain", "MIC [µg/mL]": 0.25}
{"SMILES": "O=c1c2ccccc2nc(Cc2ccccc2)n1-c1cccc(O)c1", "organism": "Enterococcus faecium", "test": "broth dilution", "system": "NCTC7171", "MIC [µg/mL]": 128}
{"SMILES": "COC(=O)c1cc(-c2cccc(NC(=O)Nc3ccccc3)c2)on1", "organism": "Mycobacteroides chelonae", "test": "broth dilution", "system": "ATCC35752", "setting": "48 h", "MIC [µg/mL]": "> 64"}
{"SMILES": "O=c1c2ccccc2nc(/C=C/c2ccc([N+](=O)[O-])cc2)n1-c1ccc(O)cc1", "organism": "Enterococcus faecium", "test": "broth dilution", "system": "NCTC7171", "MIC [µg/mL]": 64}
{"SMILES": "COC(=O)c1cc(-c2cccc(NC(=O)Nc3ccccc3C)c2)on1", "organism": "Mycobacteroides chelonae", "test": "broth dilution", "system": "ATCC35752", "setting": "48 h", "MIC [µg/mL]": "> 64"}
{"SMILES": "CCOC(=O)CON", "organism": "Candida albicans", "system": "28A", "MIC [µg/mL]": 32}
